These results are taken from ChEMBL document CHEMBL1122703, “Antihypertensives. N-1H-Pyrrol-1-yl-3-pyridazinamines” (J Med Chem, 1984).

Series [1] deals with Rattus norvegicus. Kind of series: Oral dose which produces a 30 mmHg drop of systolic blood pressure (calculated on regression line). In kind it is functional. The note with it: Artery. In short, it runs like this:
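Groups of three male conscious spontaneously hypertensive rats; compound suspended in aqueous 0.5% methocel and given by gavage at 2 mL/kg. Systolic pressure measured by indirect tail-cuff before and 2 and 4 h after dosing, following 20 min warming at 37 °C. The dose giving a 30 mmHg fall was read from the regression line of maximum fall against log dose.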

Series [2] is described as follows: Partition coefficient (logD7.4). To be noted: octanol/water, pH 7.4.
The subject of series [3] is Canis familiaris. Put plainly: Effect of compound (given intravenously) on heart rate in conscious renal hypertensive dogs at 12 h. In kind it is functional, Canis lupus familiaris. In short, it runs like this: (§1)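 Groups of four conscious mongrel renal hypertensive dogs; compound dissolved in distilled water and given intravenously at 0.5 mL/kg (1 mg/kg or 0.3 mg/kg in the time-course table). Systolic pressure and heart rate measured indirectly at the tail with a sensor and pressure cuff, at 0, 4, 6, 8, 10, 12 and 20 h. Values are mean ± SE of four animals.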

The test system of series [4] is Canis familiaris. Put plainly: Effect of compound (given intravenously) on systolic blood pressure in conscious renal hypertensive dogs at 4 h. The series is classed as functional, Canis lupus familiaris, Artery. In a few lines:
as §1

The subject of series [5] is Canis familiaris. Kind of series: Effect of compound (given intravenously) on systolic blood pressure in conscious renal hypertensive dogs at 0 h. The series is classed as functional, Canis lupus familiaris, Artery. In a few lines:
as §1

Series [6] has as its system Canis familiaris. Kind of series: Effect of compound (given intravenously) on systolic blood pressure in conscious renal hypertensive dogs at 12 h. The series is classed as functional, Canis lupus familiaris, Artery. In short, it runs like this:
as §1

Series [7] relates to Canis familiaris. Put plainly: Effect of compound (given intravenously) on systolic blood pressure in conscious renal hypertensive dogs at 6 h. In kind it is functional, Canis lupus familiaris, Artery. In a few lines:
as §1

In series [8] the test system is Canis familiaris. Kind of series: Effect of compound (given intravenously) on heart rate in conscious renal hypertensive dogs at 4 h. The series is classed as functional, Canis lupus familiaris. In a few lines: as §1
Series [9] deals with Canis familiaris. Kind of series: Effect of compound (given intravenously) on heart rate in conscious renal hypertensive dogs at 0 h. The series is classed as functional, Canis lupus familiaris. In short, it runs like this: as §1
Series [10] concerns Canis familiaris. Kind of series: Effect of compound (given intravenously) on systolic blood pressure in conscious renal hypertensive dogs at 20 h. In kind it is functional, Canis lupus familiaris, Artery. In a few lines: as §1
Series [11] deals with Canis familiaris. Put plainly: Effect of compound (given intravenously) on heart rate in conscious renal hypertensive dogs at 10 h. The series is classed as functional, Canis lupus familiaris. In short, it runs like this:
as §1

Series [12] has as its system Canis familiaris. Put plainly: Effect of compound (given intravenously) on heart rate in conscious renal hypertensive dogs at 20 h. In kind it is functional, Canis lupus familiaris. In short, it runs like this: as §1
The test system of series [13] is Canis familiaris. Kind of series: Effect of compound (given intravenously) on systolic blood pressure in conscious renal hypertensive dogs at 10 h. The series is classed as functional, Canis lupus familiaris, Artery. In a few lines:
as §1

Series [14] has as its system Canis familiaris. Kind of series: Effect of compound (given intravenously) on systolic blood pressure in conscious renal hypertensive dogs at 8 h. The series is classed as functional, Canis lupus familiaris, Artery. In a few lines:
as §1

Series [15] has as its system Canis familiaris. Put plainly: Effect of compound (given intravenously) on heart rate in conscious renal hypertensive dogs 6 h. The series is classed as functional, Canis lupus familiaris. In a few lines:
as §1

The subject of series [16] is Canis familiaris. Put plainly: Effect of compound (given intravenously) on heart rate in conscious renal hypertensive dogs at 8 h. In kind it is functional, Canis lupus familiaris. In a few lines:
as §1

Each structure is given as a SMILES string.

`Cc1ccc(C)n1Nc1nnc(N2CCOCC2)c2ccccc12`: the ED30 in series [1] was about 91 mg/kg.
As for `Cc1cc(N2CCOCC2)nnc1Nn1c(C)ccc1C`, in series [1], the ED30 was about 26 mg/kg.
As to `Cc1ccc(C)n1Nc1ccc(N(CC(C)O)CC(C)O)nn1` (stereo not drawn), the ED30 in [1] is about 54 mg/kg.
The same measure, in the same setting: under `CCOCCN(CCOCC)c1ccc(Nn2c(C)ccc2C)nn1` stands 2 mg/kg.
As a reminder, the logD is lipophilicity at a set pH, counting ionised and neutral species. A higher logD goes with a more lipophilic compound. As to `Cc1ccc(C)n1N(C)c1ccc(N2CCOCC2)nn1`, in series [1], the ED30 was 15.8 mg/kg. The molecule further showed a logD in series [2] of 2.21.
Turning to `Cc1ccc(C)n1Nc1ccc(N2CCN(C)CC2)nn1`, in series [1], the ED30 is about 43 mg/kg.
Regarding `CN(c1ccc(N2CCOCC2)nn1)n1cccc1`, the ED30 in series [1] is 16.5 mg/kg.
Consider `Cc1ccc(C)n1Nc1ccc(N2CCCCC2)nn1`, for which, in series [1], the ED30 is 10 mg/kg.
Turning to `c1ccn(Nc2ccc(N3CCOCC3)nn2)c1`, the ED30 in series [1] is over 100 mg/kg.
For `Cc1ccc(C)n1Nc1ccc(N(C)C)nn1`, the ED30 in series [1] was about 22 mg/kg.
Take `Cc1c(Nn2c(C)ccc2C)nnc(N2CCOCC2)c1C`: the ED30 in series [1] is 35 mg/kg.
Take `Cc1ccc(C)n1Nc1ccc(N2CCNCC2)nn1`: the ED30 in [1] is 30 mg/kg.
Regarding `Cc1ccc(C)n1Nc1ccc(N(CCO)CCO)nn1`, the ED30 in series [1] is over 100 mg/kg.
Turning to `Cc1ccc(C)n1Nc1ccc(N2C(C)COCC2C)nn1` (stereo not drawn), the ED30 in [1] was 18.5 mg/kg.
On to `C=CCN(CC=C)c1ccc(Nn2c(C)ccc2C)nn1`, for which the ED30 in [1] was 11.4 mg/kg.
On the same count and under the same terms, with `Cc1ccc(C)n1Nc1ccc(N2CCSCC2)nn1` the figure was about 25 mg/kg.
On to `CC(=O)N(c1ccc(N2CCOCC2)nn1)n1c(C)ccc1C`, for which the ED30 in series [1] was 11.8 mg/kg. In series [2], this molecule gave a logD of 1.64.
Turning to `CCc1ccc(CC)n1Nc1ccc(N2CCOCC2)nn1`, the ED30 in series [1] was 15.4 mg/kg. The logD in [2] stood at 2.71.
Regarding `Cc1ccc(C)n1Nc1ccc(N2CCCC2)nn1`, the ED30 in [1] is over 100 mg/kg.
On the same count and under the same terms, with `Cc1ccc(C)n1Nc1ccc(N2CCC(O)CC2)nn1` the figure was 12.6 mg/kg; with `Cc1ccc(C)n1Nc1nnc(N2CCOCC2)c2c1CCCC2`, about 33 mg/kg; with `Cc1ccc(C)n1Nc1ccc(N(C)CC(C)O)nn1` (stereo not drawn), 7.7 mg/kg.
With `NNc1nncc2ccccc12` [HYDRALAZINE], the Heart rate worked out at 118 beats min-1 in series [3]; 128 beats min-1 in series [8]; 78 beats min-1 in series [9]; 125 beats min-1 in series [11]; 115 beats min-1 in [12]. Also, the Pressure in series [4] came out at 135 mmHg; in [5], 188 mmHg; in series [6] it was 190 mmHg; in [7], 138 mmHg; in series [10], 188 mmHg; in series [13] it was 188 mmHg. Besides, in [14], the Pressure came to 148 mmHg.
As for `CCN(CC)c1ccc(Nn2c(C)ccc2C)nn1`, the ED30 in series [1] was 3.9 mg/kg.
`Cc1ccc(C)n1Nc1ccc(N(CCO)CC(C)O)nn1` (stereo not drawn): in series [1], the ED30 was over 100 mg/kg.
For `COCCN(CCOC)c1ccc(Nn2c(C)ccc2C)nn1`, in [1], the ED30 was 2.7 mg/kg.
Take `Cc1ccc(C)n1Nc1nnc(N2CCC(O)CC2)c2ccccc12`: in series [1], the ED30 is about 33 mg/kg.
For `COCCN(C)c1ccc(Nn2c(C)ccc2C)nn1`, in series [1], the ED30 is 7 mg/kg. For the same molecule, the logD in [2] was determined as 2.16.
As for `Cc1ccc(C)n1Nc1ccc(N2CCOCC2)nn1.Cl` [MOPIDRALAZINE HYDROCHLORIDE], the Heart rate in series [3] turned out to be 105 beats min-1; in [8], 92 beats min-1; in [15], 100 beats min-1; in [9], 80 beats min-1; in series [11], 107 beats min-1; in [12], 105 beats min-1. Besides, the Heart rate in series [16] came to 110 beats min-1. Further, the Pressure came out at 168 mmHg in series [4]; 190 mmHg in series [5]; 165 mmHg in [6]; 150 mmHg in series [7]; 187 mmHg in series [10]; 147 mmHg in [13]. In series [14], the Pressure is listed as 140 mmHg. Moreover, the ED30 in series [1] is 3.9 mg/kg.
